2 molecules from ChEMBL document CHEMBL3526063, “Metabolism and pharmacokinetics of JM6 in mice: JM6 is not a prodrug for Ro-61-8048” (Drug Metab Dispos, 2012) can be followed below.

Each structure is given as a SMILES string. Bounds are passed on as bounds.

Data set [1] can be described thus: AUClast in C57BL/6N mouse treated with JM6 (containing <0.4% Ro-61-8048) at 9 mg/kg, po and Ro-61-8048 at 1 mg/kg, po drugs administered via gavage by LC-MS/MS analysis. It is filed as ADME, organism-based. More on the design: dose 9 mg/kg, time 0 - last, route oral. To be noted: plasma. The gist of the method: (§1)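 Male C57BL/6N mice were dosed by oral gavage at 10 mL/kg with a fine suspension in 10% hydroxypropyl-β-cyclodextrin in 50 mM phosphate buffer, pH 7. Plasma was taken at non-serial time points (n=3 per time point), extracted with 0.1% formic acid in acetonitrile containing diclofenac as internal standard, and quantified by UPLC-MS/MS. Composite non-compartmental parameters came from mean concentrations; AUClast by linear trapezoid, kel from at least three terminal points.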

A short description of data set [2]: Tmax in C57BL/6N mouse treated with JM6 (containing <0.4% Ro-61-8048) at 9.5 mg/kg, po and Ro-61-8048 at 0.05 mg/kg, po drugs administered via gavage by LC-MS/MS analysis. It is filed as ADME, organism-based. To be noted: in vivo, in the assay text read “0.5 mg/kg” for “0.05 mg/kg”. In a few lines:
(§2)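 Male C57BL/6N mice dosed by oral gavage (10 mL/kg) as fine suspensions in 10% hydroxypropyl-β-cyclodextrin in 50 mM phosphate buffer pH 7; dose formulations verified by LC-MS/MS. Plasma analysed by LC-MS/MS; composite non-compartmental parameters from mean concentrations (n=3 per time point), C0 set to zero. %F = dose-normalised po AUCinf over dose-normalised iv AUCinf, only within linear range.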

Data set [3] can be described thus: Half life in C57BL/6N mouse treated with JM6 (containing <0.4% Ro-61-8048) at 9 mg/kg, po and Ro-61-8048 at 1 mg/kg, po drugs administered via gavage by LC-MS/MS analysis. It is filed as ADME, organism-based. The conditions noted are these: in vivo. The gist of the method: as §1
Data set [4] concerns Mus musculus. Briefly: Dose normalised Cmax in C57BL/6N mouse treated with JM6 (containing <0.4% Ro-61-8048) at 9 mg/kg, po and Ro-61-8048 at 1 mg/kg, po drugs administered via gavage by LC-MS/MS analysis. It is filed as ADME, organism-based. To be noted: in vivo. The gist of the method: as §1
Data set [5] can be described thus: Hepatic extraction ratio in mouse Hepatocyte at 1 uM after 10 to 90 mins by LC-MS/MS analysis. The data set is classed as ADME, cell-based. The conditions noted are these: hepatocytes, read-out: ERH.
Data set [6] relates to Mus musculus. The experiment in a line: Dose normalised Cmax in C57BL/6N mouse treated with JM6 (containing <0.4% Ro-61-8048) at 25 mg/kg, po and Ro-61-8048 at 0.05 mg/kg, po drugs administered via gavage by LC-MS/MS analysis. The data set is classed as ADME, organism-based. The conditions noted are these: in vivo. The gist of the method:
as §1

The subject of data set [7] is Mus musculus. The experiment in a line: Dose normalised AUC in C57BL/6N mouse treated with JM6 (containing <0.4% Ro-61-8048) at 9 mg/kg, po and Ro-61-8048 at 1 mg/kg, po drugs administered via gavage by LC-MS/MS analysis. It is filed as ADME, organism-based. To be noted: in vivo. The gist of the method:
as §1

A short description of data set [8]: AUC(infinity) in C57BL/6N mouse treated with JM6 (containing <0.4% Ro-61-8048) at 10 mg/kg, po and Ro-61-8048 at 0.05 mg/kg, po drugs administered via gavage by LC-MS/MS analysis. The data set is classed as ADME, organism-based. More on the design: dose 10 mg/kg, route oral, time infinity. To be noted: plasma. In a few lines:
as §1

Data set [9] can be described thus: Half life in C57BL/6N mouse treated with JM6 (containing <0.4% Ro-61-8048) at 10 mg/kg, po and Ro-61-8048 at 0.05 mg/kg, po drugs administered via gavage by LC-MS/MS analysis. It is filed as ADME, organism-based. To be noted: in vivo. The gist of the method:
as §1

Data set [10] in a line: Apparent permeability from basolateral to apical side in MDCK2 cells at 10 uM after 1 hr by LC-MS/MS analysis. It is filed as ADME, cell-based, Canis lupus familiaris, MDCK-II. To be noted: dog. The gist of the method:
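MDCKII wild-type or MDR1 monolayers were grown 3 days on Transwells after seeding at 2×10^5 cells/well. Compound at 10 µM in HBSS with 25 mM HEPES, pH 7.4, was added apically or basolaterally in duplicate, with Lucifer Yellow as an integrity marker (wells above 100 nm/s rejected).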

In data set [11] the test system is Mus musculus. The experiment in a line: Dose normalised AUC in C57BL/6N mouse treated with JM6 (containing <0.4% Ro-61-8048) at 25 mg/kg, po and Ro-61-8048 at 0.05 mg/kg, po drugs administered via gavage by LC-MS/MS analysis. It is filed as ADME, organism-based. To be noted: in vivo. The gist of the method:
as §1

Data set [12] in a line: Metabolic stability in rat plasma assessed as half life at 5 uM after 10 to 1440 mins by LC-MS/MS analysis. It is filed as ADME, cell-free.
Data set [13] concerns the target Kynurenine 3-monooxygenase (Rattus norvegicus, UniProt O88867). The experiment in a line: Inhibition of Wistar rat KMO assessed as 3-hydroxykynurenine formation preincubated for 5 mins using 100 uM kynurenine as substrate by LC-MS/MS analysis. The gist of the method: (§3)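 Liver mitochondrial KMO preparation (mouse C57 BL/6J, rat Wistar, human) at 0.3 mg protein/mL in 100 mM potassium phosphate pH 7.4 with 200 µM NADPH, 0.4 U/mL G6PDH, 3 mM glucose 6-phosphate. Compound pre-incubated 5 min at 25°C, then 100 µM kynurenine added; 40 min (rodent) or 60 min (human). Stopped with TCA; 3-hydroxykynurenine by LC-MS/MS. IC50 from 8-point 3-fold dilutions (top 3 or 30 µM), triplicates, n≥2 runs.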

Data set [14] deals with Mus musculus. Briefly: Dose normalised Cmax in C57BL/6N mouse treated with JM6 (containing <0.4% Ro-61-8048) at 10 mg/kg, po and Ro-61-8048 at 0.05 mg/kg, po drugs administered via gavage by LC-MS/MS analysis. The data set is classed as ADME, organism-based. To be noted: in vivo. In a few lines:
as §1

The target of data set [15] is Kynurenine 3-monooxygenase (Mus musculus, UniProt Q91WN4). Briefly: Inhibition of C57BL/6J mouse KMO assessed as 3-hydroxykynurenine formation preincubated for 5 mins using 100 uM kynurenine as substrate by LC-MS/MS analysis. The gist of the method: as §3
Data set [16] can be described thus: Half life in C57BL/6N mouse treated with JM6 (containing <0.4% Ro-61-8048) at 25 mg/kg, po and Ro-61-8048 at 0.05 mg/kg, po drugs administered via gavage by LC-MS/MS analysis. The data set is classed as ADME, organism-based. The conditions noted are these: in vivo. In a few lines: as §1
Data set [17] can be described thus: Tmax in C57BL/6N mouse treated with JM6 (containing <0.4% Ro-61-8048) at 10 mg/kg, po and Ro-61-8048 at 0.05 mg/kg, po drugs administered via gavage by LC-MS/MS analysis. The data set is classed as ADME, organism-based. To be noted: in vivo. In a few lines: as §2
Data set [18] can be described thus: Metabolic stability in human plasma assessed as half life at 5 uM after 10 to 1440 mins by LC-MS/MS analysis. The data set is classed as ADME, cell-free.
The nature of data set [19]: Cmax in C57BL/6N mouse treated with JM6 (containing <0.4% Ro-61-8048) at 9 mg/kg, po and Ro-61-8048 at 1 mg/kg, po drugs administered via gavage by LC-MS/MS analysis. It is filed as ADME, organism-based. The conditions noted are these: in vivo. Also on record: dose 9 mg/kg, route oral. In a few lines: as §1
Data set [20] has as its system Mus musculus. The experiment in a line: Dose normalised AUC in C57BL/6N mouse treated with JM6 (containing <0.4% Ro-61-8048) at 9.5 mg/kg, po and Ro-61-8048 at 0.05 mg/kg, po drugs administered via gavage by LC-MS/MS analysis. To be noted: in vivo, in the assay text read “0.5 mg/kg” for “0.05 mg/kg”. It is filed as ADME, organism-based. The gist of the method:
as §1

Data set [21] is described as follows: Hepatic extraction ratio in human Hepatocyte at 1 uM after 10 to 90 mins by LC-MS/MS analysis. The conditions noted are these: hepatocytes, read-out: ERH. The data set is classed as ADME, cell-based.
A short description of data set [22]: AUClast in C57BL/6N mouse treated with JM6 (containing <0.4% Ro-61-8048) at 10 mg/kg, po and Ro-61-8048 at 0.05 mg/kg, po drugs administered via gavage by LC-MS/MS analysis. More on the design: dose 10 mg/kg, time 0 - last, route oral. To be noted: plasma. The data set is classed as ADME, organism-based. In a few lines: as §1

The AUC(0-t) is exposure summed from dosing to a finite time, without extrapolation to infinity. The term Tmax denotes the time from dosing to the highest level. What is called half-life is how long it takes for the measured level to halve. Broadly, the AUC(0-inf) is total exposure, with the tail of the curve extrapolated. One may read the Papp as a coefficient for how fast a substance crosses the barrier. As a reminder, the IC50 is the midpoint of a concentration-inhibition curve. The term Cmax denotes the peak of the concentration-time curve. As a reminder, the Papp B→A is the apparent permeability from the basolateral to the apical side of a cell layer.

Chain of Kynurenine 3-monooxygenase (Rattus norvegicus, UniProt O88867) (O88867 whole entry): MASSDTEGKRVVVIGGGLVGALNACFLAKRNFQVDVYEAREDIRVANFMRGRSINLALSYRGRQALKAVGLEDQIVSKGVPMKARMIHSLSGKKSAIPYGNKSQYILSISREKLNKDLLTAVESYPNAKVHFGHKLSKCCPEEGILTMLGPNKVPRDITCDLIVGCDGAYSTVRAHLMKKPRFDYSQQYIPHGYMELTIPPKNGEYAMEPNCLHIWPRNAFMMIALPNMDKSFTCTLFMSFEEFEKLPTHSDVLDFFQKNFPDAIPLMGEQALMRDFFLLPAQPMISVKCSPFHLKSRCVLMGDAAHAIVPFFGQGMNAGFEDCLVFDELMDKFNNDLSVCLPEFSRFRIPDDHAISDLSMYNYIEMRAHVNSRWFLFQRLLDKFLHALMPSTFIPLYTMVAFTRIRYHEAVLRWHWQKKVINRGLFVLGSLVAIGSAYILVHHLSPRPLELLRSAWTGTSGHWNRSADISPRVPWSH
Chain of Kynurenine 3-monooxygenase (Mus musculus, UniProt Q91WN4) (Q91WN4 whole entry): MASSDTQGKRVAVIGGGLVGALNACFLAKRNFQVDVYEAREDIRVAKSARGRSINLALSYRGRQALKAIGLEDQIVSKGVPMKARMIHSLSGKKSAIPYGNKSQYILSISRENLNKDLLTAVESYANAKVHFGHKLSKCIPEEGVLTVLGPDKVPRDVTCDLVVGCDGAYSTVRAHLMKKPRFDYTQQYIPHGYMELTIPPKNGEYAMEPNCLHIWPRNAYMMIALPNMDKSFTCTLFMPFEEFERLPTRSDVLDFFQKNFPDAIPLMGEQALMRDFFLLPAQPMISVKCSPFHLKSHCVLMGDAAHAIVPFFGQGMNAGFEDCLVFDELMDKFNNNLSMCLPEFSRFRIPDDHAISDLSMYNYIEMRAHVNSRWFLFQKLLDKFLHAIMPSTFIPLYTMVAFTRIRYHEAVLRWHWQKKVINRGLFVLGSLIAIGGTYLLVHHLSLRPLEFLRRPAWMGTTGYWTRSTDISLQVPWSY

On to `COc1ccc(S(=O)(=O)Nc2nc(-c3cccc([N+](=O)[O-])c3)c(CN3CCCCC3)s2)cc1OC`, for which the AUC(0-t) was determined as 1.1 µM·h in [1] and 1.3 µM·h in data set [22]. Further, the time of peak concentration (Tmax) in data set [2] and in data set [17] was 30 min each time. Besides, the half-life in [3], in data set [9] and in [16] was 42 min each time. Besides, the Cmax/dose stood at 0.11 µM in [4], 0.14 µM in [6] and 0.19 µM in [14]. The hepatic extraction ratio at 1 µM in data set [5] amounted to 0.83; in [21], 0.67. In addition, the results for the AUC/dose in data set [7], in data set [11] and in data set [20] were 130 nM·kg·h/mg, 190 nM·kg·h/mg and 160 nM·kg·h/mg, respectively. In data set [8], this molecule had an AUC(0-inf) of 1.3 µM·h. Moreover, the Papp in data set [10] (mdck-ii, 1 h, 10 µM) came to 0.53 ×10⁻⁶ cm/s. In addition, the half-life at 5 µM in data set [12] and in data set [18] was > 1440 min in each case. The IC50 stood at 7.1 µM in data set [13] and 20 µM in data set [15]. The molecule also displayed a Cmax in [19] of 1 µM.

As for `COc1ccc(S(=O)(=O)Nc2nc(-c3cccc([N+](=O)[O-])c3)cs2)cc1OC`, the AUC(0-t) in data set [1] stood at 110 µM·h; in [22] it was 4.9 µM·h. Also, the Tmax was determined as 30 min in data set [2] and 60 min in data set [17]. Further, the figures for the half-life in data set [3], in data set [9] and in data set [16] were 264 min, 348 min and 312 min, respectively. For the same molecule, the Cmax/dose in data set [4] is 21 µM; in data set [6] it was 16 µM; in data set [14] it was 11 µM. The hepatic extraction ratio at 1 µM in [5] was < 0.5; in data set [21], 0.8. The AUC/dose came out at 140000 nM·kg·h/mg in data set [7], 180000 nM·kg·h/mg in [11] and 110000 nM·kg·h/mg in data set [20]. Also, the AUC(0-inf) in [8] amounted to 5.2 µM·h. In data set [10] (MDCK), the Papp B→A at 1 h, 10 µM was 13 ×10⁻⁶ cm/s. The half-life at 5 µM in data set [12] and in data set [18] was > 1440 min in each case. The results for the IC50 in data set [13] and in data set [15] were 0.022 µM and 0.09 µM, respectively. The highest level in [19] (Cmax) was 17 µM.
